FN deposition inh: fibronectin deposition inhibition | AH1F fibroblasts, Alexa488-fibronectin deposition fluorescence, overnight | inhibition, % at 12.6 µM | 0.086% of 350,000 active;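 active means mean inhibition across replicates of 30% or more, regardless of how many single replicates reach that level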
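Material: AH1F fibroblasts assembling fluorescent fibronectin matrix; amount: 10000 AH1F cells/well; medium: DMEM, 2% serum; reagent: Alexa488-fibronectin, 24 nM final in well; dosing: single compound dose, delivered by pin transfer; incubation: 1 h adhesion, overnight exposure; detection: fluorescence after three HBSS washes, excitation 485 nm, emission 525 nm; measure: fibronectin deposition inhibition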
HIV Env fusion: inhibitors of HIV Env-mediated cell fusion; HeLa-JRFL Env/CEM21 cell fusion, luciferase; inhibition, % at 12.3 µM; 1.1% of 360,000 active;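 active means mean replicate inhibition score of at least 50 and every replicate individually at or above 50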
ERp5 block: ERp5 (human) disulfide isomerase inhibition; Q15084; ERp5 insulin aggregation, absorbance 650 nm, 90 min; inhibition, % at 9.99 µM; 0.05% of 350,000 active;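 active means mean replicate inhibition above about 25%, with every replicate also reaching it, limit read from the data, passing the limit was not always enough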
Target sequence (Q15084 whole entry, looked up): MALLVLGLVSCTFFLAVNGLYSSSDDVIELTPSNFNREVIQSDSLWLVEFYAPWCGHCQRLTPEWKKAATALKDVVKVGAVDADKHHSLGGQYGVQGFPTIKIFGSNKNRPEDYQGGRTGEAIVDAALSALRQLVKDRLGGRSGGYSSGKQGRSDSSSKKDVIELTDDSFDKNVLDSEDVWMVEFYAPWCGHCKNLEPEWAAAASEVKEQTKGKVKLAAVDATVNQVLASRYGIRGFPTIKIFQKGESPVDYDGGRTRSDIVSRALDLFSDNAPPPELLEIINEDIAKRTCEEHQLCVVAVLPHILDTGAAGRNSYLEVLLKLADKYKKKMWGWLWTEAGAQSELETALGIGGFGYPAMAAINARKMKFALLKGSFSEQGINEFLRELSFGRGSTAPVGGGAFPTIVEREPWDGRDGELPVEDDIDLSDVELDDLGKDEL
PDI inh: PDI (human) enzyme inhibition; 0.052% of 350,000 active; PDI insulin aggregation turbidity, A650, 90 min; AID 588391; inhibition, % at 10 µM;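 active means mean inhibition across replicates of 30% or more, whatever share of single replicates reach that level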
PvdQ acylase: P. aeruginosa PvdQ acylase inhibition; purified PvdQ acylase, fluorescence plate reader; inhibition, % at 10 µM; 0.063% of 340,000 active; in the data active means inhibition above about 30%, passing the limit was not always enough
Ecoli rRNA inh: inhibitors of bacterial rRNA selective over humanized ribosomes | E. coli WT GFP vs humanized-ribosome RFP mutants, fluorescence, 24 h; hits give low values; DMSO median 0, no signal -100 | GFP signal change (wild-type ribosome), % (concentration not given with the values) | 1.6% of 350,000 active | AID 720706;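 active means significant combined selectivity score with lowered wild-type GFP, culture density cut under 30%, mutant RFP and density less affected; inactive means any of these conditions unmet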
Hits are given with their value; i = inactive; nt = not tested or not shown; [ ] = remark or other dose. Shown are actives, neighbours in structure and some others; about 2.2% of the full set was active somewhere.

SMILES	FN deposition inh	HIV Env fusion	ERp5 block	PDI inh	PvdQ acylase	Ecoli rRNA inh
O=S(=O)(c1cccs1)N1CCC(CO)(Cc2cccc(F)c2)CC1	nt	i	i	i	i	-23.0
C[C@H](CO)N1C[C@H](C)[C@@H](CN(C)C(=O)CCCN(C)C)OCCCC[C@H](C)Oc2ccc(NC(=O)Nc3ccc(C(F)(F)F)cc3)cc2C1=O	nt	i	nt	nt	nt	i
O=C1N[C@@H](Cc2ccccc2)COCc2cnnn2CC[C@@H]1Cc1cccc(F)c1	i	nt	nt	nt	nt	i
Cn1c(N)c(C(=O)COC(=O)/C=C/c2ccccc2)c(=O)n(C)c1=O	i	i	i	i	i	-20
C[C@H](CO)N1C[C@H](C)[C@@H](CN(C)C(=O)C2CCOCC2)Oc2cc(C#Cc3ccncc3)ccc2S1(=O)=O	nt	i	i	nt	nt	i
COc1cccc(S(=O)(=O)N[C@@H]2CC[C@H](CC(=O)NCc3ccccc3)O[C@@H]2CO)c1	nt	i	i	nt	nt	i
Nc1nc(Cl)cc(Nc2ccccc2Cl)n1	i	i	i	i	i	i
CCN1CCN(C(c2ccccc2)c2nnnn2Cc2ccccc2)CC1 (configuration not stated)	33	i	nt	i	i	nt
COc1ccc(CNC(=O)CCCn2ncn3c(cc4occc43)c2=O)cc1	i	i	i	i	i	i
CCCC(=O)Nc1ccc2c(c1)C(=O)N(C)[C@@H]1CC[C@@H](CC(=O)NC3CCCC3)O[C@H]1CO2	i	i	i	nt	nt	i
O=C(C[C@H]1C=C[C@@H](NC(=O)Nc2ccccc2F)[C@@H](CO)O1)NCc1ccc(-c2ccccc2)cc1	i	83.6[16.7 µM]	i	nt	nt	i
CNC[C@H]1Oc2ncc(C#Cc3cccc(OC)c3)cc2C(=O)N([C@H](C)CO)C[C@H]1C	nt	nt	i	nt	nt	i
NC(Cc1ccc(F)cc1)c1csc(Nc2ccc(C(F)(F)F)cn2)n1 (configuration not stated)	i	71	i	i	nt	i
Cc1c(C(=O)N2CCCC2)oc2ccc(Br)cc12	i	i	i	i	i	-30
COc1ccc(CNCCC(c2ccc(OC(C)C)cc2)C(C)C)cc1OC (configuration not stated)	nt	77.0	nt	i	i	nt
Cc1noc(C)c1S(=O)(=O)Nc1cccc2c1O[C@@H](CN(C)Cc1ccc(-c3ccccc3)cc1)[C@@H](C)CN([C@H](C)CO)C2=O	nt	i	nt	nt	nt	i
C[C@H](CO)N1C[C@H](C)[C@H](CN(C)S(=O)(=O)c2cccs2)Oc2ccc(NC(=O)Nc3ccc(C(F)(F)F)cc3)cc2CC1=O	nt	61[16.7 µM]	i	nt	nt	i
CCNC(=O)C[C@H]1C=C[C@H](NC(=O)NC2CCCCC2)[C@H](CO)O1	i	i	i	nt	nt	i
C=C(C)c1cccc(C(C)(C)NC(=O)Nc2ccc(Cl)cn2)c1	nt	65.3	nt	i	i	nt
Cc1ccccc1S(=O)(=O)NCC[C@H]1CC[C@@H](NC(=O)C2CCCC2)[C@H](CO)O1	i	i	i	nt	nt	i
CN(C)/C=N/c1ncc(C(=O)c2ccc(-c3ccccc3)cc2)s1	i	i	i	i	i	-18.4
COc1cccc(CN2CCCCN3[C@H](CO)[C@@H](c4ccc(C#Cc5cccnc5)cc4)[C@@H]3C2)c1	nt	nt	i	nt	nt	i
COc1ccc(-c2nc(C)ncc2-c2ccccc2)c(O)c1	i	i	i	i	i	-28
C[C@H](CO)N1C[C@H](C)[C@H](CN(C)C(=O)Cc2ccccc2)Oc2ncc(C3=CCCCC3)cc2C1=O	nt	nt	i	nt	nt	i
COc1ccc(S(=O)(=O)N(C)C[C@@H]2Oc3ccc(NC(=O)Cn4cnnn4)cc3C(=O)N([C@H](C)CO)C[C@H]2C)cc1	i	i	i	nt	nt	i
SMILES	FN deposition inh	HIV Env fusion	ERp5 block	PDI inh	PvdQ acylase	Ecoli rRNA inh
COC(=O)C[C@H]1CC[C@@H]2[C@@H](COc3ccc(NC(=O)c4cccc(F)c4)cc3C(=O)N2C)O1	i	i	i	nt	nt	i
C[C@@H]1CCCCO[C@@H](CN(C)C(=O)Nc2ccc(F)cc2)[C@@H](C)CN([C@H](C)CO)C(=O)c2cc(NC(=O)c3ccccc3)ccc2O1	nt	i	i	nt	nt	i
CCCCn1c(CN(C)Cc2ccccc2)nc2c1c(=O)n(C)c(=O)n2C	nt	72.3	nt	i	i	nt
CC1CN(C(=O)c2cc3c(=O)n4ccccc4nc3n2C)CC(C)O1 (configuration not stated)	36	i	i	i	i	i
COc1ccc(C(C(=O)NC(C)(C)C)N(CCC(C)C)C(=O)CCC(=O)Nc2cc(C)on2)cc1 (configuration not stated)	i	69	i	i	i	i
O=S(=O)(N[C@H]1CC[C@H](CCn2cc(-c3cccc(F)c3)nn2)O[C@H]1CO)c1ccc(Cl)cc1	nt	i	i	nt	nt	i
NS(=O)(=O)c1ccc(NC(=O)Nc2ccc(Cl)cc2)cc1	i	i	i	i	i	-26.4
Cc1ccc(NS(=O)(=O)c2ccc3c(c2)NC(=O)CCS3)cc1C	i	i	i	i	i	-26
O=C(NNC(=O)c1ccccc1O)c1ccc(-c2ccc([N+](=O)[O-])cc2)o1	nt	i	i	i	i	-24.5
CCNC(=O)C[C@H]1CC[C@@H]2[C@@H](COc3ccc(NC(=O)c4ccccc4)cc3C(=O)N2C)O1	i	i	i	nt	nt	i
COCC(=O)N1[C@H](CO)[C@H]2c3ccccc3N(C(=O)c3ccccc3)C[C@H]21	nt	nt	i	nt	nt	i
C[C@H](CO)N1C[C@H](C)[C@H](CN(C)S(=O)(=O)c2ccc(F)cc2)Oc2ccc(NC(=O)Nc3ccc(C(F)(F)F)cc3)cc2CC1=O	nt	nt	nt	nt	nt	i
COc1cccc(CC(=O)OCC(=O)Nc2nnc(-c3ccccc3)o2)c1	i	i	i	i	i	-27
O=C(C[C@@H]1CC[C@@H](NC(=O)C2CCOCC2)[C@@H](CO)O1)NCc1ccccc1Cl	i	i	i	nt	nt	i
O=C(NCc1cccnc1)/C(=C\c1ccc(-c2ccc(Cl)c(Cl)c2)o1)S(=O)(=O)c1ccccc1	31.2	i	i	i	i	i
CN1C(=O)C2(c3ccccc31)N(C)CC(c1ccccc1)C21SC(=S)N(Cc2ccco2)C1=O (configuration not stated)	i	79.7	nt	i	i	nt
CC(=O)c1cccc(NC(=S)NCCCCc2ccccc2)c1	i	i	i	i	i	-34.1
O=C(C[C@H]1C=C[C@@H](NC(=O)c2cccc(F)c2)[C@@H](CO)O1)NCc1ccc(Oc2ccccc2)cc1	nt	79.9[16.7 µM]	i	nt	nt	i
Fc1ccc(Cn2cnc3ccccc32)cc1	i	i	nt	i	i	nt
COc1cccc(NC(=O)Nc2cccc(C(=O)O)c2)c1	i	71	i	i	i	i
CCOC(=O)[C@@H]1[C@H]2COc3cc(OC)ccc3[C@H]2N2C(=O)N(c3cccc(F)c3)C(=O)[C@@]12C	i	95	i	i	i	i
Cc1cc(C)c2nc(N3CCC(C(=O)N4CCCC4)CC3)sc2c1	nt	nt	i	i	i	-25
O=C(N/N=C/c1sc(N2CCOCC2)nc1-c1ccccc1)c1cccc(S(=O)(=O)N2CCCC2)c1	i	56	i	i	i	nt
O=C(Nc1nnc(-c2ccncc2)o1)c1ccccc1	nt	i	i	i	i	-35.4
